Experimental data taken from ChEMBL document CHEMBL4732237, “Discovery of 4-alkoxy-2-aryl-6,7-dimethoxyquinolines as a new class of topoisomerase I inhibitors endowed with potent in vitro anticancer activity” (2021).

What was measured:
Type in all cases: functional
COLO 205 = assay: Growth inhibition of human COLO 205 cells incubated for 48 hrs by sulforhodamine B assay
Method in brief: (§1)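 NCI five-dose screen covering 0.01–100 µM, prepared as 10-fold or ½-log dilutions from DMSO stock. Cells in RPMI 1640 with 5% FBS were exposed for 48 h at 37 °C after 24 h preincubation. Adherent cells were fixed with TCA (final 10%) and suspension cells were settled before fixing. Stain was SRB, read at 515 nm. GI50 = 50% reduction in net protein increase versus control, with Tz taken at drug addition.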

UACC-257 = assay: Growth inhibition of human UACC-257 cells incubated for 48 hrs by sulforhodamine B assay
Method in brief: (§2)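 NCI five-dose assay, with drug stocks in DMSO diluted in medium to five concentrations (10-fold or ½-log series). Cells in RPMI 1640/5% FBS were pre-incubated 24 h, and time-zero plates were TCA-fixed at drug addition. After 48 h at 37 °C, cells were TCA-fixed, SRB-stained and read at 515 nm. GI50 is from [(Ti-Tz)/(C-Tz)]×100 = 50, TGI from Ti = Tz, and LC50 from [(Ti-Tz)/Tz]×100 = -50.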

CAKI-1 = assay: Growth inhibition of human CAKI-1 cells incubated for 48 hrs by sulforhodamine B assay; method in brief: as §1
OVCAR-3 = assay: Growth inhibition of human OVCAR-3 cells incubated for 48 hrs by sulforhodamine B assay
Method in brief: (§3)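 NCI five-dose screen (0.01–100 µM; five concentrations plus control). Cells grown in RPMI 1640/5% FBS/2 mM L-glutamine and preincubated 24 h, with time-zero plates TCA-fixed. Drug exposure 48 h at 37 °C, followed by SRB protein staining and reading at 515 nm. GI50 is the concentration at [(Ti-Tz)/(C-Tz)]×100 = 50.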

IGROV-1 = assay: Growth inhibition of human IGROV-1 cells incubated for 48 hrs by sulforhodamine B assay; method in brief: as §1
DU-145 = assay: Growth inhibition of human DU-145 cells incubated for 48 hrs by sulforhodamine B assay; method in brief: as §1
SF-268 = assay: Growth inhibition of human SF-268 cells incubated for 48 hrs by sulforhodamine B assay; method in brief: as §3
OVCAR-8 = assay: Growth inhibition of human OVCAR-8 cells incubated for 48 hrs by sulforhodamine B assay; method in brief: as §3
SK-MEL-2 = assay: Growth inhibition of human SK-MEL-2 cells incubated for 48 hrs by sulforhodamine B assay; method in brief: as §3
EKVX = assay: Growth inhibition of human EKVX cells incubated for 48 hrs by sulforhodamine B assay; method in brief: as §1
SW-620 = assay: Growth inhibition of human SW-620 cells incubated for 48 hrs by sulforhodamine B assay; method in brief: as §2
SR = assay: Growth inhibition of human SR cells incubated for 48 hrs by sulforhodamine B assay; method in brief: as §3
SF-295 = assay: Growth inhibition of human SF-295 cells incubated for 48 hrs by sulforhodamine B assay; method in brief: as §3
MDA-MB-468 = assay: Growth inhibition of human MDA-MB-468 cells incubated for 48 hrs by sulforhodamine B assay; method in brief: as §1
SK-MEL-5 = assay: Growth inhibition of human SK-MEL-5 cells incubated for 48 hrs by sulforhodamine B assay; method in brief: as §3
K562 = assay: Growth inhibition of human K562 cells incubated for 48 hrs by sulforhodamine B assay; method in brief: as §1
SK-MEL-28 = assay: Growth inhibition of human SK-MEL-28 cells incubated for 48 hrs by sulforhodamine B assay; method in brief: as §3
LOX IMVI = assay: Growth inhibition of human LOX IMVI cells incubated for 48 hrs by sulforhodamine B assay; method in brief: as §1
HCT-15 = assay: Growth inhibition of human HCT-15 cells incubated for 48 hrs by sulforhodamine B assay; method in brief: as §1
MDA-MB-435 = assay: Growth inhibition of human MDA-MB-435 cells incubated for 48 hrs by sulforhodamine B assay; method in brief: as §1
HL-60(TB) = assay: Growth inhibition of human HL-60(TB) cells incubated for 48 hrs by sulforhodamine B assay
Method in brief: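 NCI-60 five-dose screen. Cells in RPMI 1640 with 5% FBS and 2 mM L-glutamine were plated at 5000–40,000 cells/well and preincubated 24 h at 37 °C, 5% CO2. Drugs in DMSO were given at five serial 10-fold or ½-log dilutions for 48 h. Adherent cells fixed with 10% TCA (final); suspension cells fixed after settling. SRB stained; A515. GI50 from [(Ti-Tz)/(C-Tz)]x100 = 50.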

UACC-62 = assay: Growth inhibition of human UACC-62 cells incubated for 48 hrs by sulforhodamine B assay; method in brief: as §2
MDA-MB-231 = assay: Growth inhibition of human MDA-MB-231 cells incubated for 48 hrs by sulforhodamine B assay; method in brief: as §1
CCRF-CEM = assay: Growth inhibition of human CCRF-CEM cells incubated for 48 hrs by sulforhodamine B assay; method in brief: as §1
786-0 = assay: Growth inhibition of human 786-0 cells incubated for 48 hrs by sulforhodamine B assay; method in brief: as §1
SNB-19 = assay: Growth inhibition of human SNB-19 cells incubated for 48 hrs by sulforhodamine B assay; method in brief: as §3
A549 = assay: Growth inhibition of human A549 cells incubated for 48 hrs by sulforhodamine B assay; method in brief: as §1
HCT-29 = assay: Growth inhibition of human […] cells incubated for 48 hrs by sulforhodamine B assay; method in brief: as §1
NCI-H23 = assay: Growth inhibition of human NCI-H23 cells incubated for 48 hrs by sulforhodamine B assay; method in brief: as §3

Row | SMILES | GI50 (COLO 205) | GI50 (UACC-257) | GI50 (CAKI-1) | GI50 (OVCAR-3) | GI50 (IGROV-1) | GI50 (DU-145) | GI50 (SF-268) | GI50 (OVCAR-8) | GI50 (SK-MEL-2) | GI50 (EKVX) | GI50 (SW-620) | GI50 (SR) | GI50 (SF-295) | GI50 (MDA-MB-468) | GI50 (SK-MEL-5) | GI50 (K562) | GI50 (SK-MEL-28) | GI50 (LOX IMVI) | TGI (LOX IMVI) | GI50 (HCT-15) | also measured
1 | COc1cc2nc(-c3ccc(Cl)cc3)cc(OCCCN3CCC(O)CC3)c2cc1OC | 532 nM | 2060 nM | 416 nM | 3240 nM | 923 nM | 2780 nM | 3360 nM | 2000 nM | 2070 nM | 1330 nM | 3050 nM | 373 nM | 1660 nM | 1560 nM | 1270 nM | 1630 nM | 1490 nM | 227 nM | 589 nM | 763 nM | GI50 (MDA-MB-435): 2050 nM; GI50 (HL-60(TB)): 4270 nM; GI50 (UACC-62): 1900 nM; GI50 (MDA-MB-231): 665 nM; GI50 (CCRF-CEM): 2650 nM; GI50 (786-0): 3310 nM; GI50 (SNB-19): 3190 nM; GI50 (A549): 2200 nM; GI50 (HCT-29): 700 nM; GI50 (NCI-H23): 2830 nM
2 | COc1cc2nc(-c3ccc(C(F)(F)F)cc3)cc(OCCCN3CCCC3)c2cc1OC | 401 nM | 1410 nM | 188 nM | 2150 nM | 592 nM | 1370 nM | 2390 nM | 806 nM | 1930 nM | 982 nM | 1620 nM | 133 nM | 328 nM | 885 nM | 247 nM | 475 nM | 1200 nM | 116 nM | 275 nM | 416 nM | TGI (SK-MEL-5): 645 nM; GI50 (MDA-MB-435): 709 nM; GI50 (HL-60(TB)): 1840 nM; GI50 (UACC-62): 1380 nM; GI50 (MDA-MB-231): 565 nM; GI50 (CCRF-CEM): 1080 nM; GI50 (786-0): 2130 nM; GI50 (SNB-19): 2770 nM; GI50 (A549): 653 nM; GI50 (HCT-29): 446 nM; GI50 (NCI-H23): 1910 nM
3 | COc1cc2nc(-c3ccc(Cl)cc3)cc(OCCCN3CCCCC3)c2cc1OC | 582 nM | 1920 nM | 287 nM | 3230 nM | 838 nM | 2540 nM | 3200 nM | 1770 nM | 2750 nM | 1470 nM | 3090 nM | 373 nM | 1210 nM | 1390 nM | 1100 nM | 1220 nM | 1450 nM | 189 nM | 435 nM | 604 nM | GI50 (MDA-MB-435): 2440 nM; GI50 (UACC-62): 1940 nM; GI50 (MDA-MB-231): 666 nM; GI50 (CCRF-CEM): 2790 nM; GI50 (786-0): 2620 nM; GI50 (SNB-19): 2980 nM; GI50 (A549): 1900 nM; GI50 (HCT-29): 492 nM; GI50 (NCI-H23): 2950 nM
